The values below come from ChEMBL document CHEMBL1144432, “New inhibitors of rabbit muscle triose-phosphate isomerase” (Bioorg Med Chem Lett, 2005).

For orientation: IC50 means the concentration that inhibits the measured activity by half. By Ki is commonly meant the dissociation constant of the complex between target and ligand, obtained from inhibition or displacement. Read a low Ki as tighter binding.

Each structure is given as a SMILES string.

T1 sequence (P00939 whole entry): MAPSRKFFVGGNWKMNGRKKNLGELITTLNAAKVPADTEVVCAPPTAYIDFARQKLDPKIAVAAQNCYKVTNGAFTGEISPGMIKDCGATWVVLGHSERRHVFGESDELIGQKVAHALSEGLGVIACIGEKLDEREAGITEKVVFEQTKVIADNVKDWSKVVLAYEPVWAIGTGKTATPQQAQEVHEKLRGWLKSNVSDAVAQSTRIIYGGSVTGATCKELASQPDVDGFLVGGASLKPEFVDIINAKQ

Biological target in one assay: not listed separately
The experiment in a line: Inhibitory concentration against class II fructose-bisphosphate aldolase.
Compound `NNC(=O)CCP(=O)(O)O` gave an IC50 of 3630 µM.
On the same count and under the same terms, the same measure for `N/C(CCP(=O)(O)O)=N\O`: 3420 µM.

A further assay addresses T1, Triosephosphate isomerase (Oryctolagus cuniculus, UniProt P00939). The experiment in a line: Binding affinity against rabbit muscle triose-phosphate isomerase. Further details: species or system Muscle tissue. The gist of the method: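 Rabbit muscle TIM, converting G3P to DHAP, was coupled to a large excess of glycerol-3-phosphate dehydrogenase. NADH consumption was followed at 340 nm. The G3P level was estimated enzymatically with the same coupled system. The cuvette was preincubated 10 min at 25 C, and the reaction was started with G3P (0–250). Inhibitor was tested at 0–30 µM, with inhibition analysed on double-reciprocal plots against 1/[G3P].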
For `N/C(COP(=O)(O)O)=N/O`, the Ki is 4.5 µM.
With `O=C(CCP(=O)(O)O)NO`, the Ki was 159 µM.
`O=C(COP(=O)(O)O)NO` [PHOSPHOGLYCOLOHYDROXAMATE] showed a Ki of 3 µM.
Same read-out and setting: the same measure for `NNC(=O)COP(=O)(O)O` [PHOSPHORIC ACID MONOHYDRAZINOCARBONYLMETHYL ESTER]: 111 µM.

Biological target in another assay: not listed separately
The experiment in a line: Binding affinity against class II fructose-bisphosphate aldolase.
Consider `N/C(COP(=O)(O)O)=N/O`, for which the Ki was 2.3 µM.
The same measure, in the same setting: the same measure for `O=C(CCP(=O)(O)O)NO`: 145 µM; for `O=C(COP(=O)(O)O)NO` [PHOSPHOGLYCOLOHYDROXAMATE]: 0.01 µM.
Still for that read-out and setting: next, `NNC(=O)COP(=O)(O)O` [PHOSPHORIC ACID MONOHYDRAZINOCARBONYLMETHYL ESTER]: 0.34 µM.

The next assay has as its target T1, Triosephosphate isomerase. Kind of assay: Inhibitory concentration against rabbit muscle triose-phosphate isomerase. Further details: species or system Muscle tissue.
The compound `NNC(=O)CCP(=O)(O)O` registered an IC50 of 27000 µM.
Still for that read-out and setting: next, `N/C(CCP(=O)(O)O)=N\O`: 9600 µM.
